In ChEMBL document CHEMBL5214909 one finds CC50, IC50 and EC50 data, which are given here for 30 molecules.

Molecules are shown by their SMILES. Some results are limits rather than exact numbers.

One assay concerns Huh-7. Description: Cytotoxicity against human Huh-7 cells by CytoTox 96 nonradioactive cytotoxicity assay. Format: functional. In a few lines: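 Confluent cells were exposed to compound at 1 to 100 μM for 72 h, and cytotoxicity was read with the CytoTox 96 nonradioactive kit. CC50 came from a variable-slope fit, averaged over at least two determinations.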
Assay [1] deals with Replicase polyprotein 1ab (Severe acute respiratory syndrome coronavirus 2, UniProt P0DTD1). Description: Inhibition of SARS-CoV-2 3CLpro using FAM-SAVLQ/SG-QXL520 as substrate measured after 1 hr by fluorescence based microplate reader analysis. The method, boiled down: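 The protease was full-length, codon-optimized SARS-CoV-2 3CLpro with an N-terminal His6 tag, expressed from pET-28a(+). It was preincubated with serial inhibitor dilutions or DMSO for 1 h at 37 °C in 20 mM HEPES pH 8, 200 mM NaCl, 0.4 mM EDTA, 60% glycerol and 6 mM DTT. Substrate was then added. Fluorescence (ex 480/em 520 nm) was read 1 h later, minus a no-protease background. IC50 came from a variable-slope fit, averaged over at least two determinations.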

The nature of assay [2]: Inhibition of MERS-CoV 3CLpro. Also noted: species or system Middle East respiratory syndrome-related coronavirus.
In the next assay the test system is SARS-CoV-2. In words: Antiviral activity against SARS-CoV-2 infected in African green monkey Vero E6 cells measured after 48 to 72 hrs. Format: functional, organism-based. As to conditions: Severe acute respiratory syndrome coronavirus 2, Vero C1008.

Turning to `CC(C)C[C@H](NC(=O)OCC12CC3CC(CC(C3)C1)C2)C(=O)N[C@H](C=O)C[C@H]1CCNC1=O`, in the assay with Huh-7, the CC50 is greater than 100 µM. Also, the IC50 in assay [1] amounted to 0.18 µM; in assay [2] it was 0.055 µM.
For the molecule `[2H]C([2H])(OC(=O)N[C@@H](CC(C)C)C(=O)N[C@H](C=O)C[C@H]1CCNC1=O)C12CC3CC(CC(O)(C3)C1)C2`, the CC50 in the assay on Huh-7 was greater than 100 µM. This molecule also had a half-maximal inhibitory concentration (IC50) in assay [1] of 0.74 µM.
`CC(C)C[C@H](NC(=O)OC1CC2CCC(C1)N2C(=O)OCc1ccccc1)C(=O)N[C@@H](C[C@H]1CCNC1=O)C(O)S(=O)(=O)O` (stereo not given in full): the CC50 in the assay with Huh-7 is greater than 100 µM. This molecule also had a half-inhibitory concentration (IC50) in assay [1] of 0.37 µM.
Turning to `[2H]C([2H])(OC(=O)N[C@@H](CC(C)C)C(=O)N[C@@H](C[C@H]1CCNC1=O)C(O)S(=O)(=O)[O-])C1CC2CCCC(C2)C1.[Na+]` (stereo not given in full), the CC50 in the assay on Huh-7 is greater than 100 µM. Also, the IC50 in assay [1] was 0.29 µM.
For the molecule `CC(C)C[C@H](NC(=O)OCC12CC3CC(CC(O)(C3)C1)C2)C(=O)N[C@@H](C[C@H]1CCNC1=O)C(O)S(=O)(=O)O` (stereo not given in full), the CC50 in the assay on Huh-7 is greater than 100 µM. This molecule also had an IC50 in assay [1] of 1.03 µM.
Regarding `[2H]C([2H])(OC(=O)N[C@@H](CC(C)C)C(=O)N[C@H](C=O)C[C@H]1CCNC1=O)C1CC2CCCC(C2)C1` (stereo not given in full), the CC50 with Huh-7 is greater than 100 µM. In assay [1], this molecule came in with an IC50 of 0.29 µM.
Consider `CC(C)C[C@H](NC(=O)OCC12CC3CC(CC(C3)C1)C2)C(=O)N[C@@H](C[C@H]1CCNC1=O)C(O)S(=O)(=O)O` (stereo not given in full), for which the 50% cytotoxic concentration (CC50) in the assay on Huh-7 was greater than 100 µM. Also, the half-inhibitory concentration (IC50) was found to be 0.15 µM in assay [1] and 0.053 µM in assay [2].
`CC(C)C[C@H](NC(=O)OC1CC2CCC(C1)N2C(=O)OC(C)(C)C)C(=O)N[C@@H](C[C@H]1CCNC1=O)C(O)S(=O)(=O)O` (stereo not given in full): the CC50 in the assay with Huh-7 is greater than 100 µM. Also, 1.71 µM corresponded to half-maximal inhibition in assay [1] (IC50).
Consider `CC(C)C[C@H](NC(=O)OCCC12CC3CC(CC(C3)C1)C2)C(=O)N[C@@H](C[C@H]1CCNC1=O)C(O)S(=O)(=O)O` (stereo not given in full), for which the 50% cytotoxic concentration (CC50) with Huh-7 is greater than 100 µM. In assay [1], this molecule returned an IC50 of 0.25 µM.
For `CC(C)C[C@H](NC(=O)OCC12CC3CC(CC(O)(C3)C1)C2)C(=O)N[C@H](C=O)C[C@H]1CCNC1=O`, the CC50 with Huh-7 is greater than 100 µM. Also, in assay [1], the IC50 was 0.82 µM.
For the molecule `CC(C)C[C@H](NC(=O)OCCC12CC3CC(CC(C3)C1)C2)C(=O)N[C@H](C=O)C[C@H]1CCNC1=O`, the half-maximal cytotoxic concentration (CC50) in the assay on Huh-7 was greater than 100 µM. Also, the IC50 in assay [1] worked out at 0.27 µM.
As for `[2H]C([2H])(OC(=O)N[C@@H](CC(C)C)C(=O)N[C@@H](C[C@H]1CCNC1=O)C(O)S(=O)(=O)[O-])C12CC3CC(CC(C3)C1)C2.[Na+]` (stereo not given in full), the 50% cytotoxic concentration (CC50) with Huh-7 is greater than 100 µM. In assay [1], the IC50 stood at 0.27 µM.
As to `[2H]C([2H])(OC(=O)N[C@@H](CC(C)C)C(=O)N[C@H](C=O)C[C@H]1CCNC1=O)C12CC3CC(CC(C3)C1)C2`, the CC50 in the assay with Huh-7 is greater than 100 µM. Further, it took 0.29 µM to reach half-maximal inhibition in assay [1] (IC50).
For the molecule `[2H]C([2H])(OC(=O)N[C@@H](CC(C)C)C(=O)N[C@@H](C[C@H]1CCNC1=O)C(O)S(=O)(=O)[O-])C12CC3CC(CC(O)(C3)C1)C2.[Na+]` (stereo not given in full), the CC50 in the assay on Huh-7 is greater than 100 µM. The same molecule showed an IC50 in assay [1] of 0.78 µM.
For the molecule `CC(C)C[C@H](NC(=O)OC1CC2CCC(C1)N2C(=O)OC(C)(C)C)C(=O)N[C@H](C=O)C[C@H]1CCNC1=O` (stereo not given in full), in the assay with Huh-7, the half-maximal cytotoxic concentration (CC50) was greater than 100 µM. For the same molecule, in assay [1], the IC50 was 1.9 µM.
For `CC(C)C[C@H](NC(=O)OCC1CC2CCCC(C2)C1)C(=O)N[C@H](C=O)C[C@H]1CCNC1=O` (stereo not given in full), the CC50 in the assay with Huh-7 is greater than 100 µM. Besides, the IC50 in assay [1] came to 0.18 µM; in assay [2], 0.052 µM. In the assay with SARS-CoV-2, this molecule returned an EC50 of 0.035 µM.
`CC(C)C[C@H](NC(=O)OC1CC2CCC(C1)N2C(=O)OCc1ccccc1)C(=O)N[C@H](C=O)C[C@H]1CCNC1=O` (stereo not given in full): in the assay on Huh-7, the cytotoxic concentration (CC50) is greater than 100 µM. Besides, half-maximal inhibition in assay [1] (IC50) was put at 0.39 µM.
In the case of `CCCCCC12CCC(COC(=O)N[C@@H](CC(C)C)C(=O)N[C@@H](C[C@@H]3CCNC3=O)C(O)S(=O)(=O)O)(CC1)CC2` (single isomer, unassigned), the 50% cytotoxic concentration (CC50) in the assay with Huh-7 was determined as 21 µM.
Consider `CC(C)C[C@H](NC(=O)OCC1C[C@H]2CCC[C@@H](C1)C2)C(=O)N[C@@H](C[C@@H]1CCNC1=O)C(O)S(=O)(=O)O` (single isomer, unassigned), for which the cytotoxic concentration (CC50) with Huh-7 was greater than 100 µM. This molecule also yielded an EC50 with SARS-CoV-2 of 0.032 µM. In addition, in assay [2], the IC50 is 0.049 µM.
Take `CC(C)C[C@H](NC(=O)OCC1CC2C=CC1C2)C(=O)N[C@H](C=O)C[C@@H]1CCNC1=O` (single isomer, unassigned): the CC50 in the assay with Huh-7 was greater than 100 µM.
In the case of `CC(C)C[C@H](NC(=O)OCC1CC2CCC1C2)C(=O)N[C@@H](C[C@@H]1CCNC1=O)C(O)S(=O)(=O)O` (single isomer, unassigned), in the assay on Huh-7, the cytotoxic concentration (CC50) is greater than 100 µM. The molecule further came in with an IC50 in assay [2] of 0.058 µM.
With `[2H]C([2H])(OC(=O)N[C@@H](CC(C)C)C(=O)N[C@@H](CC1CCNC1=O)C(O)S(=O)(=O)O)C12CCC(CCCCC)(CC1)CC2` (single isomer, unassigned), the CC50 in the assay with Huh-7 turned out to be 23 µM.
On to `CCCCCC12CCC(COC(=O)N[C@@H](CC(C)C)C(=O)N[C@H](C=O)C[C@@H]3CCNC3=O)(CC1)CC2` (single isomer, unassigned), for which the 50% cytotoxic concentration (CC50) in the assay with Huh-7 amounted to 21 µM.
On to `CC(C)C[C@H](NC(=O)OCC1CC2CCC1C2)C(=O)N[C@H](C=O)C[C@@H]1CCNC1=O` (single isomer, unassigned), for which the half-maximal cytotoxic concentration (CC50) in the assay on Huh-7 is greater than 100 µM. The same molecule displayed an IC50 in assay [2] of 0.063 µM.
On to `CC(C)C[C@H](NC(=O)OCC1CC2C=CC1C2)C(=O)N[C@@H](C[C@@H]1CCNC1=O)C(O)S(=O)(=O)O` (single isomer, unassigned), for which the CC50 in the assay with Huh-7 is greater than 100 µM.
Same read-out and setting: the value for `[2H]C([2H])(OC(=O)N[C@@H](CC(C)C)C(=O)N[C@H](C=O)CC1CCNC1=O)C12CCC(CCCCC)(CC1)CC2` (single isomer, unassigned) was 20 µM; that for `CC(C)C[C@H](NC(=O)OCC1C[C@@H]2C=CC[C@H](C1)C2)C(=O)N[C@H](C=O)C[C@@H]1CCNC1=O` (single isomer, unassigned) was greater than 100 µM; that for `[2H]C([2H])(OC(=O)N[C@@H](CC(C)C)C(=O)N[C@@H](CC1CCNC1=O)C(O)S(=O)(=O)O)C1CC2C=CCC(C2)C1` (single isomer, unassigned) was greater than 100 µM.
`CC(C)C[C@H](NC(=O)OCC1C[C@@H]2C=CC[C@H](C1)C2)C(=O)N[C@@H](C[C@@H]1CCNC1=O)C(O)S(=O)(=O)O` (single isomer, unassigned): the CC50 in the assay on Huh-7 was greater than 100 µM.
The same measure, in the same setting: the value for `[2H]C([2H])(OC(=O)N[C@@H](CC(C)C)C(=O)N[C@H](C=O)CC1CCNC1=O)C1CC2C=CCC(C2)C1` (single isomer, unassigned) was greater than 100 µM.

For orientation: CC50 means the concentration that lowers cell viability or growth by half. As usually defined, the IC50 is the point on the concentration scale where inhibition reaches its midpoint. The EC50 is the midpoint of the concentration-response curve.
